Rows were chosen to be rich in hits. Some 4.6% of all compounds tested hit in one or more screens of this group.
OX1R antag-1 – blocks the human orexin 1 receptor; inhibition, % at 5 µM; CHO/OX1R cells, Fluo-8 calcium fluorescence, orexin A; 330,000 tested, 0.43% active; O43613; AID 434989;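 active = inhibition above its plate's threshold, mean inhibition of all tested compounds on the plate plus 3 SD, cut at about 37% in these data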;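 also: 0% = orexin A challenge wells and 100% = SB-334867-A antagonist wells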
GPR7 antag – antagonists of human GPR7 (neuropeptides B/W receptor 1); 290,000 tested, 1.1% active; P48145; GPR7-expressing cells, fluorescence antagonist assay; AID 1861; inhibition, % at 4.4 µM; in the data active = inhibition above about 16%, passing the limit was not always enough;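 also: cells stimulated with the agonist NPW; 0% = agonist with vehicle and 100% = vehicle without agonist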
Target sequence (P48145 whole entry, looked up): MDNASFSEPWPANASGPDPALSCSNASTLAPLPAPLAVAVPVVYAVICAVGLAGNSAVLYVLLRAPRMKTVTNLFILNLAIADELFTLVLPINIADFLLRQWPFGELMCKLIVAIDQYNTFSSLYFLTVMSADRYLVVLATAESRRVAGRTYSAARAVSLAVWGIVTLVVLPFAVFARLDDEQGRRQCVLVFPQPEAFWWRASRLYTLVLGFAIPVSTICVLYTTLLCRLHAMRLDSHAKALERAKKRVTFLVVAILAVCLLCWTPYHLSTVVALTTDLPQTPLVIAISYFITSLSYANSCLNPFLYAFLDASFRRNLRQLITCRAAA
CHO parental Ca – counter-screen for OX1R antagonists: effect in parental CHO cells; inhibition, % at 5.6 µM; parental CHO-K1, ATP-induced calcium, Fluo-8 fluorescence; AID 463079; 330,000 tested, 0.63% active;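 active = inhibition above that plate's mean sample inhibition plus 3 SD, cut at about 26% in these data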;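 also: 0% = ATP-challenged DMSO wells and 100% = DMSO wells without ATP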
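test system = CHO parental line | reagent = ATP stimulus | measured by = intracellular calcium via Fluo-8 no-wash fluorescent dye | control set = ATP and no-ATP DMSO wells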
TAAR1 ag – agonists of human TAAR1. 360,000 tested, 0.99% active. AID 624467. CHO RD-HGA16 TAAR1, Fluo-8 calcium fluorescence; vehicle wells 0%, saturating PEA agonist 100%. activation, % at 3 µM. Q96RJ0;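 active = activation above the mean activation of all test compounds in the run plus 3 SD, cut at about 38% in these data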
Target sequence (Q96RJ0 whole entry, looked up): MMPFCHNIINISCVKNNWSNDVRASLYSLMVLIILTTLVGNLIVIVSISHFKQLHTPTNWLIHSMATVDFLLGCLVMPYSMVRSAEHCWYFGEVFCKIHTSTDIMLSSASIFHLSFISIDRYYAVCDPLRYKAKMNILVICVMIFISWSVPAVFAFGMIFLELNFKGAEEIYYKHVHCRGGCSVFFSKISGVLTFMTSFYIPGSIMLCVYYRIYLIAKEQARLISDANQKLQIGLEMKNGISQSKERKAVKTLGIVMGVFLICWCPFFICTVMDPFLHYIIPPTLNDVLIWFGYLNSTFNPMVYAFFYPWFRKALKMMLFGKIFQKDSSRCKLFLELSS
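System: CHO RD-HGA16 cells carrying human TAAR1 plus Gα16; Incubation: 17-24 h seeding, 75 min 37 °C dye, 30 min RT; Measured by: Fluo-8 fluorescence, 5 s baseline then 140 s kinetic read; Control set: DMSO and PEA EC100; Replication: single well for each compound.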
TAAR1 antagonist – antagonists of human TAAR1 | Q96RJ0 | CHO RD-HGA16 TAAR1, Fluo-8 calcium fluorescence, antagonist | inhibition, % at 3 µM | 360,000 tested, 1.5% active;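 active = inhibition above a per-plate cutoff, the mean inhibition of test compounds on that plate plus 3 SD, cut at about 49% in these data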;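 also: 0% = DMSO plus EC80 beta-PEA response and 100% = DMSO alone without agonist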
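Material: CHO RD-HGA16 cells bearing hTAAR1; compound dosing: one-point dosing, 3 µM nominal final; schedule: dye loading 75 min at 37 °C, then 30 min room temperature; measured by: calcium fluorescence with Fluo-8; control set: vehicle and agonist controls; replication: n of 1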
OX1R antag-2 – OX1R (human) antagonism; AID 485270; OX1R-expressing cells, FRET antagonist read-out; O43613; inhibition, % at 6.6 µM; 330,000 tested, 1.8% active; in the data active = inhibition mostly above about 38%, no sharp cut-off; inactive = mostly below about 40%;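 also: 0% = agonist challenge alone and 100% = reference antagonist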
OX1R HTRF confirm – OX1R (human) antagonism, HTRF confirmed | shares compounds with OX1R antag-2 | OX1R-expressing cells, HTRF antagonist assay | inhibition, % at 6.6 µM | 1,800 tested, 49% active; in the data active = inhibition above about 55%;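 also: CHO cells expressing OX1R stimulated with orexin A at about EC80; 0% = agonist challenge alone and 100% = reference antagonist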
CHO-K1 HTRF – counter-screen: parental CHO-K1 HTRF response; shares compounds with OX1R antag-2; parental CHO-K1 cells, HTRF counterscreen; inhibition, % at 6.6 µM; 1,800 tested, 48% active; AID 493232; in the data active = inhibition above about 17%;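 also: 0% = agonist challenge with vehicle and 100% = vehicle alone without agonist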
* marks the source's active call; other numbers are inactive results.

How did O=C(O)COc1c(Cl)cc(/C=C2/NC(=O)NC2=O)cc1Br do in these assays?
OX1R antag-1: -15; GPR7 antag: -13; CHO parental Ca: -9; TAAR1 ag: 1; TAAR1 antagonist: 11; OX1R antag-2: 88*; OX1R HTRF confirm: 42; CHO-K1 HTRF: 37*

Results for CCOC(=O)c1c(NC(=O)CC)sc(C(=O)NC2CCCC2)c1C ?
OX1R antag-1: -13; GPR7 antag: -1; CHO parental Ca: -1; TAAR1 ag: -1; TAAR1 antagonist: -11; OX1R antag-2: 7

How did Cc1ccccc1CC1(CO)CCCN(C(=O)c2ccc(F)cc2)C1 (stereo not drawn) do in these assays?
OX1R antag-1: -24; GPR7 antag: 0; CHO parental Ca: -8; TAAR1 ag: 12; TAAR1 antagonist: -7; OX1R antag-2: 18

How did COc1ccc(-n2nc([N+](=O)[O-])c(=NC3CCN(Cc4ccccc4)CC3)n2O)cc1 do in these assays?
OX1R antag-1: -37; GPR7 antag: -7; CHO parental Ca: -20; TAAR1 ag: 4; TAAR1 antagonist: 4; OX1R antag-2: 79*; OX1R HTRF confirm: 61*; CHO-K1 HTRF: 55*

How did Cn1cnnc1Sc1ccc(C(=O)OCC(=O)NCC(F)(F)F)cc1[N+](=O)[O-] do in these assays?
OX1R antag-1: -7; GPR7 antag: -15; CHO parental Ca: 9; TAAR1 ag: -1; TAAR1 antagonist: -13; OX1R antag-2: 78*; OX1R HTRF confirm: 30; CHO-K1 HTRF: 43*

What do the screens show for `Cc1ccc(S(=O)(=O)NCCOc2nc(N(C)C)nc(N(C)C)n2)cc1`?
OX1R antag-1: 11; GPR7 antag: 1; CHO parental Ca: -2; TAAR1 ag: 5; TAAR1 antagonist: -20; OX1R antag-2: 90*; OX1R HTRF confirm: 64*; CHO-K1 HTRF: 3

What do the screens show for `COc1ccc(C(C(=O)NC2CCCC2)N(CC2CCCO2)C(=O)Cc2cccs2)cc1OC` (stereo not drawn)?
OX1R antag-1: -33; GPR7 antag: 18; CHO parental Ca: -22; TAAR1 ag: -1; TAAR1 antagonist: 8; OX1R antag-2: 12

Results for Cc1c(C(=O)O)sc2nc(-c3cccs3)cc(C(F)(F)F)c12 ?
OX1R antag-1: -20; GPR7 antag: -1; CHO parental Ca: -10; TAAR1 ag: -1; TAAR1 antagonist: -11; OX1R antag-2: 78*; OX1R HTRF confirm: 31; CHO-K1 HTRF: 30*

What do the screens show for `O=C1c2ccccc2S(=O)(=O)c2cc(C(=O)N3CCCC3)ccc21`?
OX1R antag-1: -22; CHO parental Ca: -15; TAAR1 ag: 3; TAAR1 antagonist: -17; OX1R antag-2: 104*; OX1R HTRF confirm: 44; CHO-K1 HTRF: 69*

Results for CCn1c2ccccc2c2cc(NC(=O)c3ccc(C)c([N+](=O)[O-])c3)ccc21 ?
OX1R antag-1: 4; GPR7 antag: 3; CHO parental Ca: -15; TAAR1 ag: 1; TAAR1 antagonist: 2; OX1R antag-2: 77*; OX1R HTRF confirm: 88*; CHO-K1 HTRF: 13

Results for CC(=O)Nc1ccc(NC(=O)c2ccc(S(=O)(=O)N(C)c3ccccc3)cc2)cc1 ?
OX1R antag-1: 0; CHO parental Ca: -13; TAAR1 ag: 5; TAAR1 antagonist: 23; OX1R antag-2: 6

Results for CC(C)Oc1cccc(C(=O)C2CCCN(Cc3cnc(N4CCCC4)s3)C2)c1 (stereo not drawn) ?
OX1R antag-1: -44; GPR7 antag: -2; CHO parental Ca: -16; TAAR1 ag: 31; TAAR1 antagonist: -26; OX1R antag-2: 8

How did Cc1cc(C)c2nc(N3CCN(C(=O)c4ccco4)CC3)sc2c1 do in these assays?
OX1R antag-1: -23; CHO parental Ca: -14; TAAR1 ag: 3; TAAR1 antagonist: -28; OX1R antag-2: 82*; OX1R HTRF confirm: 22; CHO-K1 HTRF: 5

How did C[C@H](NC(=O)c1ccccc1Cl)C(=O)Nc1ccccc1F do in these assays?
OX1R antag-1: -23; GPR7 antag: -1; CHO parental Ca: -15; TAAR1 ag: 0; TAAR1 antagonist: -7; OX1R antag-2: 21

Results for O=C(NCc1ccccn1)c1c(-c2ccccc2)sc2ccccc12 ?
OX1R antag-1: -16; CHO parental Ca: -25; TAAR1 ag: 13; TAAR1 antagonist: 36; OX1R antag-2: 3

Results for CCc1nc2ccccc2n(CC)c1=O ?
OX1R antag-1: -14; GPR7 antag: -11; CHO parental Ca: 2; TAAR1 ag: -1; TAAR1 antagonist: -11; OX1R antag-2: 21

How did COC(=O)c1ccccc1NC(=O)COc1ccc2c(c1)OCO2 do in these assays?
OX1R antag-1: -54; GPR7 antag: 9; CHO parental Ca: -7; TAAR1 ag: -1; TAAR1 antagonist: 3; OX1R antag-2: 80*; OX1R HTRF confirm: 63*; CHO-K1 HTRF: 14

What do the screens show for `CC[n+]1ccc(/C=C2\Sc3ccccc3N2CCCS(=O)(=O)[O-])c2ccccc21`?
OX1R antag-1: 11; GPR7 antag: 0; CHO parental Ca: 8; TAAR1 ag: 0; TAAR1 antagonist: 16; OX1R antag-2: 97*; OX1R HTRF confirm: 44; CHO-K1 HTRF: 15

How did COc1ccc(CCNC(=O)c2cccc(S(=O)(=O)N3CCCC3)c2)cc1 do in these assays?
TAAR1 ag: 1; TAAR1 antagonist: -13

Results for COc1cccc(-c2ncc3ccccc3c2COC(=O)CCCC(=O)O)c1 ?
OX1R antag-1: -18; CHO parental Ca: -10; TAAR1 ag: -1; TAAR1 antagonist: 8; OX1R antag-2: 14

How did COc1ccc(NC(C)=O)cc1S(=O)(=O)Nc1ccc(S(=O)(=O)N2CCCCC2)cc1 do in these assays?
OX1R antag-1: -12; CHO parental Ca: 1; TAAR1 ag: 2; TAAR1 antagonist: -8; OX1R antag-2: 6

How did CC(C)(C)c1ccc(S(=O)(=O)/N=C2\C=C(NS(=O)(=O)c3ccccc3)C(=O)c3ccccc32)cc1 do in these assays?
OX1R antag-1: -18; GPR7 antag: -6; CHO parental Ca: -34; TAAR1 ag: -3; TAAR1 antagonist: -10; OX1R antag-2: 88*; OX1R HTRF confirm: 47; CHO-K1 HTRF: 4

How did CN(C(=O)c1cccc(NC(=O)Cc2ccc(NC(=O)C3CCN(C(=O)C4CCCCC4)CC3)cc2)c1)C1CCCC1 do in these assays?
TAAR1 ag: -1; TAAR1 antagonist: -11

What do the screens show for `Fc1ccc2cc(-c3ccccc3)ncc2c1`?
OX1R antag-1: -18; CHO parental Ca: -5; TAAR1 ag: -2; TAAR1 antagonist: 14; OX1R antag-2: 10

What do the screens show for `COc1ccc([C@@H]2CC=C(C(=O)O)[C@H](c3cccc(Cl)c3)N2S(=O)(=O)c2ccc(C)cc2)cc1OC`?
OX1R antag-1: 13; CHO parental Ca: -8; TAAR1 ag: 12; TAAR1 antagonist: -9; OX1R antag-2: 77*; OX1R HTRF confirm: 84*; CHO-K1 HTRF: -1
